Source: ChEMBL document CHEMBL3763011, “Carbohydrate-based inducers of cellular stress for targeting cancer cells” (Bioorg Med Chem Lett, 2016)
Calls of active or inactive are those of the source. The rule behind the calls is not given here.

Columns and labels:
NCI-H1299 [1] = assay: Cytotoxicity against human NCI-H1299 cells assessed as reduction in cell viability after 48 hrs by MTT assay; format: functional, cell-based; details: for IC50: NCI-H1299, 48 h
Summary of the method: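 H1299 non-small cell lung carcinoma cells incubated with compound for 48 h. Viability by MTT relative to non-treated control (Vi/Vo). IC50 taken from dose–response.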

NCI-H1299 [2] = assay: Cytotoxicity against human NCI-H1299 cells assessed as reduction in cell viability at 100 uM after 48 hrs by MTT assay; format: functional, cell-based
Summary of the method: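 H1299 cells treated at 100 µM for 48 h in duplicate. MTT viability expressed as treated versus non-treated control (Vi/Vo).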

NCI-H1299 [3] = assay: Cytotoxicity against human NCI-H1299 cells assessed as viability at 500 uM after 48 hrs by MTT assay; format: functional; details: NCI-H1299, 48 h, read-out: Activity
Summary of the method: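 H1299 non-small cell lung carcinoma cells incubated with compound for 48 h; viability read by MTT assay and expressed as treated (Vi) relative to non-treated control (Vo).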

[4] = target: T1, AMP-activated protein kinase, AMPK (Homo sapiens) (UniProt P54646+O43741+P54619+Q9UGJ0+Q9Y478+Q13131+Q9UGI9); assay: Activation of AMPK in HEK293 cells assessed as AMPK phosphorylation after 16 hrs by Western blotting method; format: cell-based
Summary of the method: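 HEK293 cells treated with increasing concentrations of compound for 16 h; cell lysates analysed by Western blot with antibodies to phosphorylated AMPK (also p53).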

NCI-H1299 [5] = assay: Induction of ROS generation in human NCI-H1299 cells at […] after 5 hrs by DCF-DA staining-based assay
NCI-H1299 [6] = assay: Induction of ROS generation in human NCI-H1299 cells at <= 100 uM after 5 hrs by DCF-DA staining-based assay; format: functional
NCI-H1299 [7] = assay: Induction of ROS generation in human NCI-H1299 cells at 100 uM after 5 hrs by DCF-DA staining-based assay; format: functional
Summary of the method: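 Single-point screen at 100 µM in duplicate, 5 h incubation in H1299 cells. ROS detected by DCF-DA fluorescence, reported as fold over non-treated control (Fi/Fo).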

NCI-H1299 [8] = assay: Induction of ROS generation in human NCI-H1299 cells after 5 hrs by DCF-DA staining-based assay; format: functional, cell-based
Summary of the method: (§1)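 H1299 cells incubated 5 h with increasing compound concentrations (0–100 µM). ROS read with the cell-permeable probe DCF-DA. Fluorescence of treated cells (Fi) ratioed to non-treated control (Fo).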

[9] = target: Endoplasmic reticulum chaperone BiP (Homo sapiens) (UniProt P11021); assay: Induction of glucose-regulated protein 78 in HEK293 cells at 200 uM after 6 hrs by Western blotting method; format: cell-based
Sequence of Endoplasmic reticulum chaperone BiP (Homo sapiens) (P11021 whole entry): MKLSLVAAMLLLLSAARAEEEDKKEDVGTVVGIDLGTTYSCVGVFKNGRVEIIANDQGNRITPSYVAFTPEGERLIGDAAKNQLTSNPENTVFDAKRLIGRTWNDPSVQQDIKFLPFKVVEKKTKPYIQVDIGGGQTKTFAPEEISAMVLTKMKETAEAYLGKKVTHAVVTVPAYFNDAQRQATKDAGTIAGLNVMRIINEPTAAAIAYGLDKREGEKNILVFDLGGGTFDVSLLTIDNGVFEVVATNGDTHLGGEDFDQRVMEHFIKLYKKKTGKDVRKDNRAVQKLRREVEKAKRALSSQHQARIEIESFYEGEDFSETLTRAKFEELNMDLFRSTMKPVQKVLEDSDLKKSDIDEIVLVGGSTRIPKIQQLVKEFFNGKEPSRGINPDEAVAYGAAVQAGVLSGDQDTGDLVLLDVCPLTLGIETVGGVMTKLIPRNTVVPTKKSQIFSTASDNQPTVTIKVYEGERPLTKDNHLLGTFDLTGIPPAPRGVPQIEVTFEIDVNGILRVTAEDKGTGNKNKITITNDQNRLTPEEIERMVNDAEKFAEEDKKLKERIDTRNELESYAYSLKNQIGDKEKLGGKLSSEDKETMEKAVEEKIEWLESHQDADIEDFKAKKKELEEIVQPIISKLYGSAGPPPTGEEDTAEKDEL
Summary of the method: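 GRP78 (BiP) induction, an ER stress marker, assessed by Western blot of HEK293 lysates after treatment at 200 µM.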

NCI-H1299 [10] = assay: Induction of ROS generation in human NCI-H1299 cells at <= 50 uM after 5 hrs by DCF-DA staining-based assay; format: functional; summary of the method: as §1
[11] = target: T1, AMP-activated protein kinase, AMPK (Homo sapiens); assay: Activation of AMPK in HEK293 cells assessed as p53 stabilization at 0.03 to 0.1 mM after 16 hrs by Western blotting method; format: cell-based

## OO [HYDROGEN PEROXIDE]
NCI-H1299 [1]
  IC50: 60 µM

## O[C@@H]1[C@@H](O)[C@@H](O)CO[C@H]1Nc1ccccc1
NCI-H1299 [2]
  Activity: Active

## OC[C@H]1OC(O)C[C@@H](O)[C@@H]1O (stereo partly specified)
NCI-H1299 [3]
  viability at 500 µM: 80%
[4]
  Activity: Dose-dependent effect
NCI-H1299 [5]
  fold change (FC): 1.5

## O[C@H]1[C@H](O)[C@@H](Nc2cccc3ccccc23)OC[C@H]1O
NCI-H1299 [1]
  IC50: 75 µM
NCI-H1299 [2]
  Activity: Active
NCI-H1299 [6]
  fold change (FC): 2
NCI-H1299 [7]
  fold change (FC): >=2
NCI-H1299 [8]
  Activity: Dose-dependent effect

## O[C@H]1[C@H](O)[C@@H](Nc2ccccc2)OC[C@H]1O
NCI-H1299 [2]
  Activity: Active
NCI-H1299 [7]
  Activity: inactive

## O[C@@H]1[C@@H](O)[C@H](Nc2cccc3ccccc23)OC[C@H]1O
NCI-H1299 [1]
  IC50: 75 µM
NCI-H1299 [2]
  Activity: Active
NCI-H1299 [6]
  fold change (FC): 2
NCI-H1299 [7]
  fold change (FC): >=2
[9]
  Activity: Active
NCI-H1299 [8]
  Activity: Dose-dependent effect

## O=C[C@H](O)[C@@H](O)[C@H](O)CO
NCI-H1299 [1]
  Activity: inactive

## OC[C@H]1OC(Nc2cccc3ccccc23)[C@H](O)[C@@H](O)[C@H]1O (stereo partly specified)
NCI-H1299 [7]
  fold change (FC): >=2

## CC(=O)OC1OC[C@@H](OC(C)=O)[C@H](OC(C)=O)[C@H]1OC(C)=O (stereo partly specified)
NCI-H1299 [1]
  Activity: inactive

## CC(=O)N[C@H]1C(Nc2ccc3nccnc3c2)O[C@H](CO)[C@@H](O)[C@@H]1O (stereo partly specified)
NCI-H1299 [7]
  fold change (FC): >=2

## O=c1oc2ccccc2cc1N[C@@H]1OC[C@H](O)[C@H](O)[C@H]1O
NCI-H1299 [7]
  fold change (FC): >=2

## O[C@H]1[C@H](O)[C@H](Nc2ccccc2)OC[C@H]1O
NCI-H1299 [2]
  Activity: Active
NCI-H1299 [7]
  Activity: inactive

## CC(=O)O[C@@H]1[C@@H](OC(C)=O)[C@H](OC(C)=O)CO[C@H]1Nc1cccc2ccccc12
NCI-H1299 [10]
  fold change (FC): 1.5
NCI-H1299 [1]
  IC50: 30 µM
[4]
  Activity: Dose-dependent effect
[11]
  Activity: Active
[9]
  Activity: Active

## C[C@@H]1OC(Nc2cccc3ccccc23)[C@H](O)[C@H](O)[C@H]1O (stereo partly specified)
NCI-H1299 [7]
  fold change (FC): >=2
